Measurements pooled from the literature.
Each line is one published result; the experiments were not run side by side.
OPRK1: Kappa-type opioid receptor (OPRK1, Homo sapiens, UniProt P41145)
CNR1: Cannabinoid receptor 1 (CNR1, Homo sapiens, UniProt P21554)
PFF0160c: Dihydroorotate dehydrogenase (quinone), mitochondrial (PFF0160c, Plasmodium falciparum, UniProt Q08210)

SMILES	target	observed	action	technique	setting	measurement	value
N#Cc1ccc(C(=O)N[C@H]2CC[C@@]3(O)[C@H]4Cc5ccc(O)c6c5[C@@]3(CCN4CC3CC3)[C@H]2O6)s1	OPRK1	ligand displacement		radioligand	cell membranes	Ki	3.61 nM
CCCCCn1c(O)c(N=NC(=O)c2ccccc2)c2ccccc21	CNR1	ligand displacement		radioligand	cell membranes	Ki	1560 nM
CC(=O)Nc1ccc(C(=O)N[C@H]2CC[C@@]3(O)[C@H]4Cc5ccc(O)c6c5[C@@]3(CCN4CC3CC3)[C@H]2O6)s1	OPRK1	ligand displacement		radioligand	cell membranes	Ki	4.96 nM
O=C(N=Nc1c(O)n(CCCCCF)c2ccccc12)c1ccccc1	CNR1	ligand displacement		radioligand	cell membranes	Ki	2240 nM
CCn1ccc2c(Cc3ccc(C(F)(F)F)nc3)n(C)nc2c1=O	PFF0160c	enzyme activity	inhibitor			IC50	1580 nM
O=C(N[C@H]1CC[C@@]2(O)[C@H]3Cc4ccc(O)c5c4[C@@]2(CCN3CC2CC2)[C@H]1O5)c1ccc(F)s1	OPRK1	ligand displacement		radioligand	cell membranes	Ki	2.2 nM
C=CCCCn1c(O)c(N=NC(=O)c2ccccc2)c2ccccc21	CNR1	β-arrestin recruitment	agonist			EC50	1040 nM
Cn1nc2c(=O)n(C3CC3)cnc2c1[C@@](O)(c1cnc(C(F)(F)F)c(Cl)c1)C(F)(F)F	PFF0160c	enzyme activity	inhibitor			IC50	5010 nM
CNC(=O)c1ccc(-c2cnn3ccc(C(=O)N(C)c4ccc(Cl)c(C(=O)O)c4)cc23)cc1	Serine/threonine-protein kinase WNK1 (WNK1, Homo sapiens, UniProt Q9H4A3)	enzyme activity	inhibitor			IC50	> 30000 nM
Cn1nc2c(=O)n(C3CC3)cc(C3CC3)c2c1Cc1ccc(C(F)(F)F)nc1	PFF0160c	enzyme activity	inhibitor			IC50	39.8 nM
NS(=O)(=O)c1ccc(C(=O)N[C@H]2CC[C@@]3(O)[C@H]4Cc5ccc(O)c6c5[C@@]3(CCN4CC3CC3)[C@H]2O6)s1	OPRK1	ligand displacement		radioligand	cell membranes	Ki	3.93 nM
Cn1nc2c(=O)n(C3CC3)ncc2c1[C@](O)(c1ccc(C(F)(F)F)c(Cl)c1)C(F)(F)F	PFF0160c	enzyme activity	inhibitor			IC50	7.94 nM
COc1ccc(C(=O)N[C@H]2CC[C@@]3(O)[C@H]4Cc5ccc(O)c6c5[C@@]3(CCN4CC3CC3)[C@H]2O6)s1	OPRK1	ligand displacement		radioligand	cell membranes	Ki	1.69 nM
COC(=O)[C@@H](NC(=O)c1nn(Cc2ccc(F)cc2)c2ccccc12)C(C)C	CNR1	β-arrestin recruitment	agonist			EC50	20 nM
CCCCCc1cc(O)c2c(c1)OC(C)(CCC=C(C)C)C=C2 (stereo not drawn)	CNR1	ligand displacement		radioligand		Ki	6760 nM
